Data set [1] relates to Plasmodium falciparum. Nature of the data set: Inhibition of [3H]hypoxanthine uptake in Plasmodium falciparum 3D7. The data set is classed as functional, organism-based. The conditions noted are these: 3D7, 48 h.
For data set [2], the system named is Plasmodium falciparum. Nature of the data set: Antiplasmodial activity against Plasmodium falciparum 3D7. The data set is classed as functional, organism-based. The method in brief:
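P. falciparum 3D7 kept in erythrocyte culture. Triplicate cultures exposed to a range of purine base concentrations for 48 h, without radiolabel. Giemsa-stained blood smears examined by light microscopy to determine parasitemia. IC50 taken as the inhibition of growth, from counts of viable parasites.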

Data set [3] has as its system Plasmodium falciparum.
Data set [4] has as its system Plasmodium falciparum. The source holds these as a separate data set.
Data set [5] is described as follows: Inhibition of Plasmodium falciparum HGXPRT at pH 7.4.
The next data set has as its system Plasmodium lophurae. Description: Inhibition of Plasmodium lophurae 6 oxopurine phosphoribosyl transferase.
The subject of another data set is Plasmodium chabaudi. Nature of the data set: Inhibition of Plasmodium chabaudi 6 oxopurine phosphoribosyl transferase.
Data set [6] relates to Sphi609. Nature of the data set: Inhibition of Escherichia coli Sphi609 cells expressing Plasmodium falciparum HGXPRT. The data set is classed as functional, cell-based.
Data set [7] deals with Sphi609. Nature of the data set: Inhibition of Escherichia coli Sphi609 cells expressing human HGPRT. The data set is classed as functional, cell-based.
Data set [8] is described as follows: Inhibition of Toxoplasma gondii 6 oxopurine phosphoribosyl transferase.
The subject of data set [9] is Plasmodium falciparum. Description: Inhibition of [3H]hypoxanthine uptake into Plasmodium falciparum 3D7 at 130 uM. The data set is classed as functional, organism-based.
Data set [10] deals with Plasmodium falciparum. Nature of the data set: Antimalarial activity against Plasmodium falciparum 3D7 at 130 uM. The data set is classed as functional, organism-based.
Data set [11] has as its system Plasmodium falciparum. Description: Antimalarial activity against Plasmodium falciparum. It is filed as functional, organism-based. A digest of the protocol: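 P. falciparum 3D7, a laboratory-adapted isolate, was kept in erythrocyte culture. Triplicate cultures were exposed to a range of purine base concentrations with 0.5 µCi/well [3H]hypoxanthine for 48 h, and label incorporation into nucleic acids was measured. Parallel cultures without label were run for 48 h, and parasitemia was read on Giemsa-stained smears by light microscopy. IC50 was derived for each read-out.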

The test system of data set [12] is Plasmodium falciparum. Nature of the data set: Inhibition of [3H]hypoxanthine uptake into Plasmodium falciparum 3D7 at 125 uM. It is filed as functional, organism-based.
In data set [13] the test system is Plasmodium falciparum. Nature of the data set: Antimalarial activity against Plasmodium falciparum 3D7 at 125 uM. It is filed as functional, organism-based.
For data set [14], the system named is Plasmodium falciparum. Description: Inhibition of [3H]hypoxanthine uptake into Plasmodium falciparum 3D7 at 120 uM. The data set is classed as functional, organism-based.
Data set [15] has as its system Plasmodium falciparum. Description: Antimalarial activity against Plasmodium falciparum 3D7 at 120 uM. It is filed as functional, organism-based.
Substrate in data set [16]: Sc1ncnc2nc[nH]c12
Particulars: Homo sapiens.

Substrate in data set [17]: O=c1[nH]cnc2nc[nH]c12
The conditions noted are these: Homo sapiens.

Substrate in data set [18]: Nc1nc2[nH]cnc2c(=S)[nH]1
The conditions noted are these: Homo sapiens.

Substrate in data set [19]: Nc1nc2[nH]cnc2c(=O)[nH]1
Particulars: Homo sapiens.

Substrate in data set [20]: Oc1ncnc2[nH]ncc12
The conditions noted are these: Homo sapiens.

Substrate in data set [21]: Nc1nc(O)c2[nH]nnc2n1
Particulars: Homo sapiens.

Substrate in data set [22]: Sc1ncnc2nc[nH]c12
Particulars: Homo sapiens. This is another data set of the same source.

Substrate in data set [23]: O=c1[nH]cnc2nc[nH]c12
Particulars: Homo sapiens. This is another data set of the same source.

Substrate in data set [24]: Nc1nc2[nH]cnc2c(=S)[nH]1
Particulars: Homo sapiens. The source holds these as a separate data set.

Substrate in data set [25]: Nc1nc2[nH]cnc2c(=O)[nH]1
Particulars: Homo sapiens. This is another data set of the same source.

Substrate in data set [26]: Oc1ncnc2[nH]ncc12
Particulars: Homo sapiens. This is another data set of the same source.

The source made the active and inactive calls. The calls are words filed in the database; no cut-off is given here.

In general, IC50 refers to the concentration that gives 50% inhibition. Lower therefore signals greater potency in that assay. One may read the Km as the substrate concentration at which the rate is half of its maximum. As for `Nc1nc(O)c2[nH]nnc2n1` [8-AZAGUANINE], the IC50 in the data set with Plasmodium falciparum [1] came out at 6.6 µM; in the data set on Plasmodium falciparum [2] it was 18 µM. The Km was 12.6 µM in the data set on Plasmodium falciparum [3] and 26.6 µM in the data set with Plasmodium falciparum [4].
In the case of `O=c1[nH]cnc2[nH]nnc12`, the IC50 was determined as 90 µM in the data set on Plasmodium falciparum [1] and 38 µM in the data set with Plasmodium falciparum [2]. The figures for the Km in the data set on Plasmodium falciparum [3] and with Plasmodium falciparum [4] were 25.6 µM and 145 µM, respectively.
What is called Ki is a measure of affinity in units of concentration, obtained from inhibition or displacement. Low values mean tighter binding, high ones weaker binding. As for `O=c1[nH]c(=O)c2nn[nH]c2[nH]1`, the Ki in data set [5] is not below 100 µM.
For the molecule `Nc1nc2[nH]cnc2c(=S)[nH]1` [THIOGUANINE], the values for the IC50 with Plasmodium falciparum [1] and in the data set on Plasmodium falciparum [2] were 21.3 µM and 10 µM, respectively. For the same molecule, the Km with Plasmodium falciparum [3] was 0.75 µM; with Plasmodium falciparum [4], 1.9 µM. For the same molecule, the result with Plasmodium lophurae, in the data set with Plasmodium chabaudi, in the data set with Sphi609 [6] and with Sphi609 [7] was Active.
Regarding `Nc1nc2ncnc-2c[nH]1` [2-AMINOPURINE], in data set [8], the Ki amounted to 60 µM.
The molecule `O=c1[nH]cnc2nc[nH]c12` [HYPOXANTHINE] came in with an IC50 with Plasmodium falciparum [1] of 4.2 µM. Also, the Km with Plasmodium falciparum [3] was determined as 0.07 µM; with Plasmodium falciparum [4], 0.9 µM.
As to `Nc1nc2[nH]cnc2c(=O)[nH]1` [GUANINE], the IC50 with Plasmodium falciparum [1] was determined as 35.3 µM; in the data set on Plasmodium falciparum [2] it was 60 µM. The values for the Km with Plasmodium falciparum [3] and with Plasmodium falciparum [4] were 0.83 µM and 1.4 µM, respectively.
Consider `O=c1[nH]c(=O)c2nc[nH]c2[nH]1`, for which the result in the data set on Plasmodium falciparum [9] and with Plasmodium falciparum [10] was inactive. For the same molecule, the Km came out at 189 µM in the data set on Plasmodium falciparum [3] and 420 µM with Plasmodium falciparum [4].
In turn, `Oc1ncnc2[nH]ncc12` [ALLOPURINOL] gave an IC50 with Plasmodium falciparum [1] not below 150 µM. For the same molecule, in the data set with Plasmodium falciparum [11], the result was inactive. Also, the Km in the data set with Plasmodium falciparum [3] amounted to 10.5 µM; with Plasmodium falciparum [4], 11.7 µM.
Take `Nc1nc(Cl)c2nc[nH]c2n1` [6-CHLOROGUANINE]: the IC50 with Plasmodium falciparum [1] worked out at 67 µM; in the data set on Plasmodium falciparum [2], 10 µM. Besides, the Km with Plasmodium falciparum [3] was 176 µM.
As to `O=c1[nH]c(S)nc2[nH]cnc12`, the outcome in the data set on Plasmodium falciparum [12] and with Plasmodium falciparum [13] was inactive.
Regarding `Sc1ncnc2nc[nH]c12` [MERCAPTOPURINE ANHYDROUS], the IC50 in the data set on Plasmodium falciparum [1] came to 1.3 µM; in the data set on Plasmodium falciparum [2] it was 2 µM. Besides, the Km in the data set with Plasmodium falciparum [3] turned out to be 0.02 µM; in the data set on Plasmodium falciparum [4], 1.6 µM. Besides, the outcome with Plasmodium lophurae, in the data set on Plasmodium chabaudi, in the data set on Sphi609 [6] and with Sphi609 [7] was Active.
As to `O=c1[nH]c(=S)c2nc[nH]c2[nH]1`, the Km in the data set on Plasmodium falciparum [3] stood at 82 µM. For the same molecule, the result with Plasmodium falciparum [14] and with Plasmodium falciparum [15] was inactive.

B1: Hypoxanthine-guanine phosphoribosyltransferase (Homo sapiens), P00492 (protein)
chain: MATRSPGVVISDDEPGYDLDLFCIPNHYAEDLERVFIPHGLIMDRTERLARDVMKEMGGHHIVALCVLKGGYKFFADLLDYIKALNRNSDRSIPMTVDFIRLKSYCNDQSTGDIKVIGGDDLSTLTGKNVLIVEDIIDTGKTMQTLLSLVRQYNPKMVKVASLLVKRTPRSVGYKPDFVGFEIPDKFVVGYALDYNEYFRDLNHVCVISETGKAKYKA
As for B1, the Km came out at 3 µM in data set [16]; 3.1 µM in data set [17]; 5.9 µM in data set [18]; 1.9 µM in data set [19]; 135 µM in [20]; 72 µM in data set [21]. The Km in data set [22] amounted to 1.15 µM; in [23], 3.4 µM; in data set [24], 1.7 µM; in data set [25], 1.9 µM; in data set [26], 47.9 µM.
